# Measured values: PMC11589030 (Discover Oncology, 2024)
# pIC50: −log10 of the molar value. Entries after “also recorded” stand apart in the source; their conditions may differ. Where two headings read alike, the source gives them in different places.
# Experiments:
# [1] = Drug metabolism rate assay; type: in vitro ADME; conditions: human, MHCC97-H cells
# E-Cadherin = assay: AmpliSeq expression in MHCC97-H cells: E-Cadherin; type: cell-based; conditions: Fig. 5B
# Method in brief: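 MHCC97-H cells in DMEM with 10% FBS were treated with pralatrexate (2, 1, 0.5), fatostatin (1, 0.1) or BAY-876 (1, 0.1 μmol/L). RNA (10 ng) was reverse transcribed and amplified with custom AmpliSeq RNA panels. Expression was normalised to β-actin. Three replicate wells per sample; three biological replicates.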
# miRNA-34a/Notch pathway = assay: BSP-NGS, AmpliSeq and western blot of subcutaneous tumour tissues; type: in vivo, nude mice
# Method in brief: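 Female BALB/c nude mice (5-week-old, SPF) bore subcutaneous MHCC97-H tumours, one per animal, 10 per group. Pralatrexate 5 mg/kg was given by oral gavage every other day for about 15 doses. All excised tumours underwent BSP-NGS (miRNA-34a promoter methylation) and AmpliSeq (miRNA-34a expression). Tumours 2, 4 and 8 were lysed in RIPA/SDS buffer for western blot of NICD against GAPDH.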
# HCC cells = assay: Biochemical examination of metabolic features; type: cell-based; conditions: compared to BAY-876 or fatostatin, Fig. 6
# NICD = assay: AmpliSeq expression in MHCC97-H cells: NICD; type: cell-based; conditions: MHCC97-H cells with direct expression of NICD, Fig. 7
# miRNA-34a = assay: AmpliSeq miRNA-34a expression in MHCC97-H cells; type: cell-based; conditions: MHCC97-H cells with direct expression of NICD, Fig. 7
# Method in brief: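 MHCC97-H cells were transduced with NICD lentivirus and cultured in DMEM with 10% FBS. RNA (10 ng) was reverse transcribed and cDNA amplified with custom AmpliSeq RNA panels to quantify miRNA-34a, normalised to β-actin. Three replicate wells per sample; three biological replicates.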
# MHCC97-H cells [2] = assay: In vivo tumor model, MHCC97-H subcutaneous tumours; parameters: species or system nude mice
# Notch 1 protein and NICD = assay: Sub-cellular fraction assay with western blot; type: cell-based; conditions: MHCC97-H, 2 μmol/L, 30 min, 1 h, 2 h
# Method in brief: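 After treatment, cells were sonicated. Nuclei were pelleted at 800 rpm, 4 °C, ~3 min, and the cytoplasmic fraction at 12,000 rpm, 4 °C, ~10 min. Fractions were boiled ~15 min in SDS-PAGE buffer and blotted onto PVDF. One C-terminal Notch1 antibody detected full-length Notch1 (>220 kDa) and NICD (~110 kDa). β-actin and Lamin A served as cytoplasmic and nuclear markers; detection was by chemiluminescence.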
# [3] = test system: miRNA-34a promoter region; assay: BSP-NGS methylation of miRNA-34a promoter in MHCC97-H cells; type: cell-based; conditions: MHCC97-H cells with direct expression of NICD, Fig. 7
# Method in brief: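 Genomic DNA from NICD-lentivirus-transduced MHCC97-H cells was isolated with a kit and used for bisulfite sequencing PCR plus next-generation sequencing. The region analysed was the miRNA-34a promoter segment chr1: 9152409–9152574, which holds seven CpG sites. Methylation rates were calculated by the Ma et al. (2020) procedure.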
# MHCC97-H cells [4] = assay: MTT assay, MHCC97-H cells; type: cell-based; conditions: Homo sapiens, MHCC97H
# Method in brief: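 MHCC97-H cells in DMEM with 10% FBS were pretreated 6–8 h with solvent control or pralatrexate (0.5, 1, 2 μmol/L). Molecular targeted drugs were then added as a seven-point series from 10 to 0.01 for about 48 h, with drugs dissolved in DMSO and diluted in DMEM. Viability was read by MTT at OD 490 nm. Inhibition % was computed against control and IC50 fitted in GraphPad Prism.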
# HepG2 cells = assay: MTT assay, HepG2 cells; type: cell-based; conditions: Homo sapiens
# Method in brief: (§1)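 HCC cells were transfected with control siRNA or siRNA against DHFR. Test compound was dissolved in DMSO, diluted in DMEM and applied at a concentration series. Viability was read by MTT and OD 490 nm. Inhibition = (OD control − OD treated)/OD control × 100%. IC50 was taken from dose–effect curves.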
# LMC-3 cells = assay: MTT assay, LMC-3 cells; type: cell-based
# Method in brief: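 LMC-3 cells in DMEM with 10% FBS were transfected with control siRNA or siDHFR. They were then exposed to graded sorafenib concentrations and assayed by MTT. Inhibition = (OD490 control − OD490 treated)/OD490 control × 100%. IC50 was fitted from dose–effect curves in GraphPad Prism.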
# HepG2 2.2.15 cells = assay: MTT assay, HepG2 2.2.15 cells; type: cell-based; conditions: Homo sapiens
# Method in brief: as §1
compound,measurement,setting,value
"COc1cccc2c1C(=O)c1c(O)c3c(c(O)c1C2=O)C[C@@](O)(C(=O)CO)C[C@@H]3O[C@H]1C[C@H](N)[C@H](O)[C@H](C)O1 [Adriamycin, adriamycin]",half-life at 0.3 μmol/L,[1],13.2 h
Cc1c(NC(=O)c2cc(C(N)=O)nc3cc(F)ccc23)c(C(F)(F)F)nn1Cc1ccc(C#N)cc1 [BAY-876],E-Cadherin expression,E-Cadherin,enhanced the expression of E-Cadherin
"CCCc1cc(-c2nc(-c3ccc(C)cc3)cs2)ccn1 [Fatostatin, fatostatin]",E-Cadherin expression,E-Cadherin,enhanced the expression of E-Cadherin
"C#CCC(Cc1cnc2nc(N)nc(N)c2n1)c1ccc(C(=O)N[C@@H](CCC(=O)O)C(=O)O)cc1 (stereo partly drawn) [Pralatrexate, pralatrexate]",expression of NICD and Survivin in tumour tissue,"miRNA-34a/Notch pathway; NICD expression restored in MHCC97-H cells, Pralatrexate 5 mg/kg",no longer able to inhibit the expression of NICD and Survivin
same,expression of factors related to the Notch pathway in tumour tissue,miRNA-34a/Notch pathway; Pralatrexate 5 mg/kg oral,down-regulate the expression of factors related to the Notch pathway
same,expression of miRNA-34a in tumour tissue,miRNA-34a/Notch pathway; Pralatrexate 5 mg/kg oral,up-regulate the expression of miRNA-34a
same,methylation of the promoter region of miRNA-34a in tumour tissue,miRNA-34a/Notch pathway; Pralatrexate 5 mg/kg oral,inhibit the methylation of the promoter region of miRNA-34a
same,Warburg effect of HCC cells,HCC cells,did not inhibit the Warburg effect
same,expression levels of NICD and Notch downstream factors,NICD,no longer able to affect the expression levels of NICD and Notch downstream factors
same,miRNA-34a expression,miRNA-34a,upregulate miRNA-34a expression
same,effect of combination on antitumour activity of sorafenib,"MHCC97-H cells [2]; 5 mg/kg Pralatrexate + 0.2 mg/kg sorafenib, oral",significantly increase the antitumour activity of sorafenib
same,"antitumour activity / cytotoxicity, subcutaneous tumours","MHCC97-H cells [2]; Pralatrexate 5 mg/kg oral gavage, alone",did not have significant cytotoxicity and weak
same,"anti-tumour activity, subcutaneous tumours",MHCC97-H cells [2]; Pralatrexate higher doses (e.g. 20 mg/kg) oral gavage,significant anti-tumour activity
same,Notch 1 protein expression (cytoplasm),Notch 1 protein and NICD,did not affect the protein expression of Notch 1
same,distribution of NICD in the nucleus,Notch 1 protein and NICD,did not affect the distribution of NICD in the nucleus
same,methylation rates of miRNA-34a promoter region,[3],decrease the methylation rates
same,E-Cadherin expression,E-Cadherin,upregulated the expression of E-cadherin; also recorded: enhanced the expression of E-Cadherin
"CNC(=O)c1cc(Oc2ccc(NC(=O)Nc3ccc(Cl)c(C(F)(F)F)c3)cc2)ccn1 [Sorafenib, sorafenib]",pIC50,"MHCC97-H cells [4]; read-out: IC50 value of sorafenib in MHCC97-H cells, Control siRNA",5.95
same,pIC50,"MHCC97-H cells [4]; read-out: IC50 values of Sorafenib on MHCC97-H cells, Control group",5.99
same,pIC50,"MHCC97-H cells [4]; read-out: IC50 values of Sorafenib on MHCC97-H cells, DHFR + miRNA-34a",6.60
same,pIC50,"MHCC97-H cells [4]; read-out: IC50 values of Sorafenib on MHCC97-H cells, DHFR overexpression",5.27
same,pIC50,"MHCC97-H cells [4]; read-out: IC50 values of Sorafenib on MHCC97-H cells, siDHFR + NICD",5.25
same,half-life at 1 μmol/L,[1],18.8 h
same,pIC50,"HepG2 cells; HepG2, read-out: IC50 values of sorafenib on HCC cells, HepG2 cells, control",5.94
same,pIC50,"HepG2 cells; HepG2, read-out: IC50 values of sorafenib on HCC cells, HepG2 cells, siDHFR",7.43
same,pIC50,"LMC-3 cells; read-out: IC50 values of sorafenib on HCC cells, LMC-3 cells, control",6.04
same,pIC50,"LMC-3 cells; read-out: IC50 values of sorafenib on HCC cells, LMC-3 cells, siDHFR",7.60
same,"antitumour activity, subcutaneous tumours","MHCC97-H cells [2]; sorafenib 0.2 mg/kg (low dose) oral gavage, alone",weak subcutaneous tumourigenic inhibitory activity and weak
same,pIC50,"HepG2 2.2.15 cells; HepG2 2.2.15, read-out: IC50 values of sorafenib on HCC cells, HepG2 2.2.15 cells, control",5.90
same,pIC50,"HepG2 2.2.15 cells; HepG2 2.2.15, read-out: IC50 values of sorafenib on HCC cells, HepG2 2.2.15 cells, siDHFR",7.89
